In ChEMBL document CHEMBL1135512 (J Med Chem, 2002):

Tests used:
[1] = In vitro hemolytic concentration on uninfected erythrocytes.; assay type: functional, Homo sapiens
Outline: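 Washed A+ human erythrocytes were held at 1.5% hematocrit in RPMI 1640 with 10% human serum, 25 mM HEPES and 25 mM NaHCO3. Drug (2 mM to 1 μM final, triplicate) was added for 42 h at 37 °C under 10% O2/6% CO2. Released hemoglobin in supernatant was measured with TMB/H2O2 at 455 nm. HC50 is relative to 5% saponin lysis, by nonlinear regression.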

Plasmodium falciparum [2] = assay: Concentration required to reduce chloroquine IC50 by 50%; assay type: functional, organism-based; conditions: Plasmodium falciparum
Outline: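 Synergy isotopic microtest on sorbitol-synchronized W2 (Indochina) and 3D7 in RPMI 1640 with 10% human serum, HEPES/NaHCO3, parasitemia 0.5%, hematocrit 1.5%. CQ was combined with subinhibitory fixed DEEA concentrations, and 3H-hypoxanthine was added for 48 h at 37 °C under 10% O2/6% CO2/84% N2. Reversal IC50 is the DEEA concentration halving CQ IC50, found by nonlinear regression of log-dose/IC50.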

Plasmodium falciparum [3] = assay: Accumulation coefficient of chloroquine at 1 uM -10 uM of DEEA against Plasmodium falciparum W2; Range is from 15-101; assay type: functional
Outline: (§1)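 W2 infected erythrocytes were suspended in RPMI 1640 with 25 mM HEPES and 25 mM NaHCO3 (2% parasitemia, 2% hematocrit). They were mixed over silicone oil with buffer holding [3H]CQ (26 Ci/mmol) plus DEEA at 1 or 10 μM. Incubation was 1 h at 37 °C under 10% O2/6% CO2/84% N2, followed by 1 min centrifugation. Ratio = parasite [3H]CQ (infected minus uninfected cells) / same-volume buffer.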

Plasmodium falciparum [4] = assay: In vitro inhibitory activity against multidrug-resistant Plasmodium falciparum W2 Indochina; assay type: functional, organism-based; conditions: Plasmodium falciparum
Outline: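 Clone W2 (Indochina), sorbitol-synchronized, was grown in RPMI 1640 with 10% human serum, 25 mM HEPES and 25 mM NaHCO3, at final parasitemia 0.5% and hematocrit 1.5%. The drug was present for 48 h at 37 °C under 10% O2/6% CO2/84% N2. Growth was read as 3H-hypoxanthine uptake (1 μCi/well). IC50 came from nonlinear regression of log-dose/response as the geometric mean with 95% CI.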

[5] = Dissociation constant (pKa); assay type: physicochemical
Plasmodium falciparum [6] = assay: Percent reversal against Plasmodium falciparum W2 at 1 uM DEEA; assay type: functional
[7] = Cytotoxicity against Chinese hamster ovary cells; assay type: cell-based, Cricetulus griseus
Outline: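 Cells were then exposed to graded drug concentrations for 48 h at 37 °C, 5% CO2. MTT (1 mg/mL in PBS) was added for 3 h, and formazan was dissolved in DMSO and read at 570/630 nm. IC50 came from nonlinear regression versus drug-free wells.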

[8] = Partition coefficient (logP); assay type: physicochemical; conditions: octanol/water; read-out: logP
[9] = Partition coefficient (logD7.0); assay type: physicochemical; conditions: octanol/water, pH 7; read-out: logD
Plasmodium falciparum [10] = assay: Accumulation coefficient of chloroquine at 1 um-10 uM of DEEA against Plasmodium falciparum W2;Range is from 14-15; assay type: functional; outline: as §1
Plasmodium falciparum [11] = assay: Accumulation coefficient of chloroquine at 1 uM-10 uM of DEEA against Plasmodium falciparum W2; Range is from 16-71; assay type: functional; outline: as §1
Plasmodium falciparum [12] = assay: Accumulation coefficient of chloroquine at 1 uM-10 uM of DEEA against Plasmodium falciparum W2; Range is from 62-63; assay type: functional
Plasmodium falciparum [13] = assay: Accumulation coefficient of chloroquine at 1 uM-10 uM of DEEA against Plasmodium falciparum W2; Range is from 18-16; assay type: functional
Plasmodium falciparum [14] = assay: Accumulation coefficient of chloroquine at 1 uM-10 uM of DEEA against Plasmodium falciparum W2; Range is from 19-23; assay type: functional; outline: as §1
Plasmodium falciparum [15] = assay: Accumulation coefficient of chloroquine at 1 uM-10 uM of DEEA against Plasmodium falciparum W2; assay type: functional; outline: as §1
Plasmodium falciparum [16] = assay: Percent reversal against Plasmodium falciparum W2 at 1 uM DEEA

CC1C2c3ccccc3C(c3ccccc32)C1C(=O)Nc1ccncc1 (stereo unspecified)
HC50 [1]: >2000 µM
IC50 (Plasmodium falciparum [2]): 1490 µM
Accumulation coefficient (Plasmodium falciparum [3]): 101
IC50 (Plasmodium falciparum [4]): 833 µM
pKa [5]: 5.27
Reversal (Plasmodium falciparum [6]): 21%
Cytotoxicity [7]: > 500 µM
logP [8]: 3.85
logD [9]: 3.85

CC1C2c3ccccc3C(c3ccccc32)C1C(=O)Nc1ccccn1 (stereo unspecified)
HC50 [1]: 1827 µM
Accumulation coefficient (Plasmodium falciparum [10]): 15
IC50 (Plasmodium falciparum [4]): 302 µM
pKa [5]: 5.27
Reversal (Plasmodium falciparum [6]): 0%
Cytotoxicity [7]: 205 µM
logP [8]: 4.17
logD [9]: 4.16

CN(C)CCNC1CC2c3ccccc3C1c1ccccc12 (stereo unspecified)
HC50 [1]: 644 µM
Accumulation coefficient (Plasmodium falciparum [11]): 71
IC50 (Plasmodium falciparum [2]): 0.8 µM
IC50 (Plasmodium falciparum [4]): 8 µM
pKa [5]: 9.48
Reversal (Plasmodium falciparum [6]): 63%
Cytotoxicity [7]: 695 µM
logP [8]: 3.17
logD [9]: -1.5

CCOC(=O)C1C2c3ccccc3C(c3ccccc32)C1N(C)C (stereo unspecified)
HC50 [1]: >2000 µM
IC50 (Plasmodium falciparum [2]): 3.1 µM
IC50 (Plasmodium falciparum [4]): 34 µM
pKa [5]: 7.48
Reversal (Plasmodium falciparum [6]): 0%
Accumulation coefficient (Plasmodium falciparum [12]): 63
Cytotoxicity [7]: > 2000 µM
logP [8]: 3.6
logD [9]: 3

CN(C)C1C2c3ccccc3C(c3ccccc32)C1C(=O)O (stereo unspecified)
HC50 [1]: >2000 µM
IC50 (Plasmodium falciparum [2]): > 100 µM
IC50 (Plasmodium falciparum [4]): > 50 µM
pKa [5]: 8.3
Reversal (Plasmodium falciparum [6]): 0%
Cytotoxicity [7]: > 2000 µM
logP [8]: 2.7
Accumulation coefficient (Plasmodium falciparum [13]): 18
logD [9]: 0.1

CC1C2c3ccccc3C(c3ccccc32)C1C(=O)/N=C/N(C)C (stereo unspecified)
HC50 [1]: >2000 µM
Accumulation coefficient (Plasmodium falciparum [14]): 23
IC50 (Plasmodium falciparum [2]): 40 µM
IC50 (Plasmodium falciparum [4]): 51 µM
Reversal (Plasmodium falciparum [6]): 0%
Cytotoxicity [7]: > 2000 µM
logP [8]: 3.26
logD [9]: 3.26

CC1C2c3ccccc3C(c3ccccc32)C1C(N)=O (stereo unspecified)
HC50 [1]: >2000 µM
IC50 (Plasmodium falciparum [2]): 20 µM
IC50 (Plasmodium falciparum [4]): 41 µM
pKa [5]: -0.89
Accumulation coefficient (Plasmodium falciparum [15]): 22
Reversal (Plasmodium falciparum [16]): 0%
Cytotoxicity [7]: > 2000 µM
logP [8]: 2.89
logD [9]: 2.89
